Screens as filed in PubChem.
STAT1 activator: increases IFN-gamma driven STAT1 reporter signal | NIH 3T3 STAT1-luciferase reporter, luminescence; 100% = IFN-gamma alone, no compound | activation (% of control), % at 5.5 µM | hit rate 2.6% among 200,000 | AID 932;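 active = activation above the screen-wide mean activation plus 3 SD, cut at about 130% in these data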;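 note: raw ratio to IFN-gamma control signal so 100% means no change and 0% no light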
APP 5'UTR act: APP 5'UTR luciferase reporter activation; activation, % at 2 µM; SH-SY5Y APP 5'UTR luciferase reporter, luminescence; zero percent = DMSO vehicle wells; hit rate 1% among 190,000;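 active = activation above a set limit, based on mean plus 3 SD of controls, cut at about 140% in these data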
NF-kB expr up: compounds increasing NF-kB expression in human neuronal cells | NF-kB reporter expression; active compounds read high | fold change at 12.5 µM | hit rate 1.6% among 190,000 | AID 1239; in the data active = fold change above about 3.3
FLuc inhib CS: counter-screen for luciferase assay inhibitors: firefly luciferase inhibition; AID 1006; ATPLite firefly luciferase biochemical luminescence, 10 min; P08659; hit rate 1.5% among 200,000; inhibition, % at 10 µM;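 active = inhibition above about 50% when tested at 10 µM, limit read from the data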
Target sequence (P08659 whole entry, looked up): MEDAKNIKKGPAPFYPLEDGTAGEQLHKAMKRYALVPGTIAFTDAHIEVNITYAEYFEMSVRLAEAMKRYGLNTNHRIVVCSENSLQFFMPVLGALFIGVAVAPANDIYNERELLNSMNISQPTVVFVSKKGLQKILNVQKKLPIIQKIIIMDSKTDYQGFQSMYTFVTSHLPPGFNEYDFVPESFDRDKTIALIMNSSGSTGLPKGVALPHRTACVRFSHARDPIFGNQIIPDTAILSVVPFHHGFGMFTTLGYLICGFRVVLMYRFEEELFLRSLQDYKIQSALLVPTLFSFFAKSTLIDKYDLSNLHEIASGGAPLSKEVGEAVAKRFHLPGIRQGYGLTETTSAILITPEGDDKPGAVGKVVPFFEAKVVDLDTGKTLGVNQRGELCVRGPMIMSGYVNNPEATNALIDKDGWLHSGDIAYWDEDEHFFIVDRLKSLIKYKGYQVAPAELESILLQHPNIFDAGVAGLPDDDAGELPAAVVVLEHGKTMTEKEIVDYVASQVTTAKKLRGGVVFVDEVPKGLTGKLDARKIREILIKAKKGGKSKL
FLuc stim CS: affects firefly luciferase, flagging false hits in luciferase stimulation screens. ATPlite luciferase biochemical, luminescence, 10 min; 0 = ATP-free wells, 1 = DMSO control. activation factor at 10 µM. 200,000 tested, under 10 active;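 active = luciferase activation factor, scaled between plate controls, of at least 2 with compound at 10 µM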
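test system = cell-free luciferase reagent | medium = PBS as buffer for the ATP substrate | dosing = test compounds dosed from 2 mM stocks in 100% DMSO | incubation = 10 min at ambient temperature | detection = luminescence measurement of luciferase light output | benchmarks = low control with PBS replacing ATP, high control enzyme plus ATP without compound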
Active calls of the source: *; / = not tested or not shown. A selection: hits, their analogues and other compounds. The true share with any hit is near 4.3%.

SMILES	STAT1 activator	APP 5'UTR act	NF-kB expr up	FLuc inhib CS	FLuc stim CS
COc1ccc(C(=O)NCCNc2ccccc2[N+](=O)[O-])cc1	148.4*	162.6*	1.13	61.6*	0.4
COc1cccc(C(=O)/C=C2\Sc3ccccc3N2C)c1	150.1*	214.3*	1.04	79.1*	0.2
CCOc1ccc2nc(NC(=O)CSC3=NCCS3)sc2c1	129.0*	45.8	3.06	-2.4	1
Cc1cc(=O)n2nc(-c3ccc(C(F)(F)F)cc3)sc2n1	129.3*	-1.8	1.4	18.2	0.8
Cc1ccc(C(=O)Nc2cc(C)c(OCC(=O)N3CCOCC3)c(C)c2)cc1	99.8	48.0	2.09	87.5*	0.1
Cc1cc(NC(=O)C23CC4CC(C2)CC(n2cnc([N+](=O)[O-])n2)(C4)C3)no1	101.8	8.0	1.17	-1.8	1
CCOC(=O)C1(CCc2ccccc2)CCN(C(=O)[C@@H]2C[C@@H](C)NC(=S)N2)CC1	101.5	5.3	/	1.4	1
CN(C)S(=O)(=O)c1ccc(C(=O)Nc2nc3ccccc3[nH]2)cc1	143.3*	101.2	1.19	23.6	0.8
Cc1ccc(OCC(=O)Nc2ccc(F)cc2)c([N+](=O)[O-])n1	142.2*	68.3	1.16	35.2	0.6
NC(=O)c1sc2nc(-c3ccco3)ccc2c1N	130.7*	44.6	1.56	29.6	0.7
CN(C)c1cccc(C(=O)Nc2cc(C(F)(F)F)ccc2-n2cnc3ccccc32)c1	96.3	14.8	1.19	-5.1	1.1
CC(C)C(=O)Nc1ccccc1C(=O)OCC(=O)c1ccc2c(c1)OCCO2	138.9*	30.8	0.85	61.9*	0.4
c1ccc(CN2CCN(CCOCCOc3ccc4c(c3)CCC4)CC2)cc1	97.8	17.7	1.16	-6.3	1.1
NC1=NN=C(c2ccc3c(c2)OCCO3)CS1	53.7	81.1	1.65	78.8*	0.2
CCOc1ccc(CNC2CCCc3ccccc32)cc1 (stereo not drawn)	104.2	-5.2	1.13	-2.2	1
CC(=O)CSc1nc2ccccc2o1	105.9	27.3	1.55	-5.3	1.1
CCCCCCc1ccc(-c2ncc(N)cn2)cc1	138.7*	69.6	4.39*	4.1	1
Cc1nc(NC(=O)/C=C/c2ccc(C(C)(C)C)cc2)sc1C(=O)N(C)C	105.1	-1.4	1.07	-2.8	1
CC(=O)c1cc(-c2ccccc2)n(CCC(=O)NC(C)(C)C)c1C	97.0	-6.0	1.41	-1.9	1
Nc1c(Cl)ncnc1N/N=C/c1ccnc2ccccc12	110.0	23.5	1.13	52.6*	0.5
Cc1ccc2c(c1)sc(=NC(=O)c1cccs1)n2C	24.0	219.8*	2.23	94.6*	0.1
Nc1c(-c2ccc(Cl)cc2)nnn1-c1ccccc1	132.1*	89.3	3.01	43.4	0.6
Cc1ccc(-c2nc(N/N=C/c3ccncc3)c3ccccc3n2)cc1	28.7	31.4	2.44	98.5*	0
O=C(N/N=C/c1cn(-c2ccccc2)nc1-c1cccnc1)c1cccnc1	96.8	-8.7	0.71	12.8	0.9
Cc1cc(/C=C2/NC(=O)NC2=O)c(C)n1-c1ccccn1	107.0	-12.6	1.43	49.3	0.5
SMILES	STAT1 activator	APP 5'UTR act	NF-kB expr up	FLuc inhib CS	FLuc stim CS
O=C1Nc2ccccc2S/C1=C/NCc1ccccc1Cl	96.7	0.0	1.45	6.0	0.9
O=C(C1CCC(=O)N1C1CCCCC1)N1CCN(c2ccc(F)cc2)CC1 (stereo not drawn)	97.7	8.2	1.04	-3.1	1
CCCCOc1ccc(C(=O)NCCc2cccs2)cc1	134.5*	52.8	2.53	30.4	0.7
Cn1ncc2c1ncn1nc(COc3ccc4ccccc4c3)nc21	103.6	-6.9	0.9	1.2	1
Cc1ccc(-n2[nH]c(=O)c3cccnc32)cc1	100.4	5.4	1.3	-3.8	1
C/C=N\NC(=O)CNC(=O)CNC(=O)c1ccccc1	101.2	3.0	0.95	-5.2	1.1
CCn1c2ccccc2c2cc(NC(=O)CSc3nccc(=O)[nH]3)ccc21	100.3	3.1	0.78	0.2	1
O=C(COc1ccc(Br)cc1Cl)NC1CCCCC1	138.1*	77.0	3.45*	15.6	0.8
O=C(O)CN1C(=O)/C(=C/C=C/c2ccccc2)SC1=S	108.9	13.7	1.34	79.1*	0.2
CCC(CO)Nc1ncnc2c1cnn2-c1ccc(OC)cc1 (stereo not drawn)	146.9*	148.0*	1.25	45.2	0.5
O=c1[nH]c(Cc2ccccn2)nc2scc(-c3ccccc3Cl)c12	104.8	7.8	0.83	-3.0	1
CCOc1ccc2nc3sc(C(=O)N4CCOCC4)c(N)c3cc2c1	84.6	219.7*	2.96	35.9	0.6
CCOC(=O)CC(NC(=O)c1cccc2c1C(=O)N(Cc1cccnc1)C2)c1ccc(OC(C)C)cc1 (stereo not drawn)	92.7	3.3	0.58	1.2	1
CN(c1ccc(C(=O)NCCc2ccccc2)cc1)S(C)(=O)=O	140.7*	92.1	2.78	46.7	0.5
Nc1nnc(SCC(=O)c2cccc([N+](=O)[O-])c2)s1	94.1	10.6	1.29	-4.5	1
O=C(/C=C/c1ccccc1)c1ccccn1	116.1	9.9	1.2	70.6*	0.3
CC1CCN(c2nc3ccc(C(=O)N4CCN(Cc5ccccc5)CC4)cc3s2)CC1	130.1*	58.6	1.39	-4.7	1
CC1CCN(c2c([N+](=O)[O-])c(=O)oc3ccccc23)CC1	109.5	-3.7	1.14	4.5	1
Oc1ccc(/C=N/NC(=S)N/N=C/c2ccc(O)cc2)cc1	124.2	20.8	1.73	95.8*	0
COc1ccccc1NC(=O)COC(=O)c1ccccc1C(=O)N1CCN(c2ccccc2)CC1	87.6	3.1	0.91	2.8	1
COc1cccc(OC)c1C(=O)NC(=S)Nc1ccc2c(c1)OCCO2	83.0	32.1	0.71	10.6	0.9
Cc1ccc(-n2cc(C(=O)c3ccc(F)cc3)nn2)cc1Cl	139.3*	72.4	3.11	24.0	0.8
Cc1cc(O)ccc1N/C=C/c1onc(C)c1[N+](=O)[O-]	134.6*	162.1*	2.61	1.6	1
COC(=O)c1c(C)[nH]c(C(=O)/C=C/c2ccccc2)c1C	140.1*	120.6	1.55	58.2*	0.4
Cc1cc(C(=O)CSc2nncs2)c(C)n1Cc1ccco1	66.5	181.4*	4.73*	73.8*	0.3
SMILES	STAT1 activator	APP 5'UTR act	NF-kB expr up	FLuc inhib CS	FLuc stim CS
CN1/C(=C\C(=O)c2cccnc2)Sc2ccccc21	134.1*	126.6	2.83	54.7*	0.5
NC(=O)Nc1ccccc1C(=O)N1CCC(O)(c2ccc(Cl)cc2)CC1	100.6	-2.3	1.11	-3.7	1
CCOc1ccc(-c2nn[nH]n2)cc1	99.6	7.0	1.19	19.4	0.8
CCOC(=O)Cc1csc(NC(=S)NC(=O)C(C)(C)C)n1	92.3	-2.5	1.32	-7.7	1.1
CCN(CC)C(=O)C(=O)c1cccn1-c1cccc(OC)c1C#N	97.3	9.0	1.05	-7.3	1.1
CN(C)c1ccc(N=Cc2nc(-c3ccccc3)oc2OC(=O)c2cccc(Cl)c2)cc1	128.8*	134.6	3.43*	12.3	0.9
O=c1sc(N2CCN(c3ccccc3F)CC2)nc2ccsc12	139.4*	42.1	3.58*	3.9	1
O=C(c1ccc([N+](=O)[O-])cc1[N+](=O)[O-])n1cnc2ccccc21	95.4	28.0	0.91	1.9	1
